High-throughput results deposited in PubChem by The Scripps Research Institute Molecular Screening Center.
Hits are enriched below; roughly 2% of the tested compounds scored in any of these assays.
STAT1 inh: STAT1 signaling inhibitors, primary screen, cell-based, HTS, luciferase reporter. NIH 3T3 STAT1-luciferase reporter, IFN-gamma, luminescence. inhibition, % at 5.5 µM. 0.35% of 200,000 active. AID 920, 2007;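 active = inhibition above a set limit, the mean inhibition across all tested compounds plus 3 SD, cut at about 34% in these data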
STAT3 inh: IL-6 driven STAT3 reporter inhibitors, primary screen, U3A cells, luciferase, luminescence, MLSCN library; IL-6 STAT3-luciferase reporter; host cell line lacks STAT1; inhibition, % at 5.5 µM; 0.89% of 190,000 active; AID 862, 2007;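 active = inhibition above the mean inhibition across all screened compounds plus 3 SD, cut at about 44% in these data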
STAT3 act: IL-6 driven STAT3 reporter potentiators, primary screen, U3A cells, luciferase, luminescence, MLSCN library; activation (% of control), % at 5.6 µM; AID 871, 2007; 0.91% of 190,000 active; IL-6 STAT3-luciferase reporter; 100% = signal with IL-6 EC80 alone;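 active = activation above the screen-wide mean of compound activation plus 3 SD, cut at about 130% in these data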
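Test system: Human STAT1-deficient U3A cells with stable STAT3-luciferase reporter | Also added: Interleukin-6, 33 ng/mL | Timing: Compound pre-incubation 1 h before IL-6, then 6 h stimulation at 37 °C | Technique: Luciferase reporter luminescence | Read-out: Percent of IL-6-only median luminescence | Benchmarks: IL-6-only wells as 100% reference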
HSP90 refold inh: HSP90 inhibitors, primary screen, cell lysate, luminescence; Rabbit reticulocyte lysate, luciferase refolding luminescence, 3 h; Heat shock protein HSP 90 (rabbit reticulocyte lysate; luciferase refolding); inhibition, % at 5.6 µM; 0.91% of 290,000 active;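 active = inhibition above the screen-wide mean plus 3 SD, computed separately per campaign, cut at about 16% in these data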;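 also: inhibitors lower the luminescence because luciferase stays unfolded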
HSP90 confirm: HSP90 inhibitors, confirmation, cell lysate, luminescence | rabbit reticulocyte lysate, luciferase refolding luminescence, 3 h | inhibition, % at 5.9 µM | shares compounds with HSP90 refold inh | 64% of 2,300 active; in the data active = inhibition above about 18%
luciferase ctr: firefly luciferase inhibitors, HSP90 counter-screen, confirmation, artefact control for HSP90 inhibitor project, biochemical, luminescence, triplicate; shares compounds with HSP90 refold inh; purified native firefly luciferase; inhibition, % at 5.9 µM; 48% of 2,300 active; AID 1847, 2009;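 active = inhibition above the mean inhibition of all tested sample wells plus 3 SD, cut at about 10% in these data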
Target sequence (P08659 whole entry, looked up): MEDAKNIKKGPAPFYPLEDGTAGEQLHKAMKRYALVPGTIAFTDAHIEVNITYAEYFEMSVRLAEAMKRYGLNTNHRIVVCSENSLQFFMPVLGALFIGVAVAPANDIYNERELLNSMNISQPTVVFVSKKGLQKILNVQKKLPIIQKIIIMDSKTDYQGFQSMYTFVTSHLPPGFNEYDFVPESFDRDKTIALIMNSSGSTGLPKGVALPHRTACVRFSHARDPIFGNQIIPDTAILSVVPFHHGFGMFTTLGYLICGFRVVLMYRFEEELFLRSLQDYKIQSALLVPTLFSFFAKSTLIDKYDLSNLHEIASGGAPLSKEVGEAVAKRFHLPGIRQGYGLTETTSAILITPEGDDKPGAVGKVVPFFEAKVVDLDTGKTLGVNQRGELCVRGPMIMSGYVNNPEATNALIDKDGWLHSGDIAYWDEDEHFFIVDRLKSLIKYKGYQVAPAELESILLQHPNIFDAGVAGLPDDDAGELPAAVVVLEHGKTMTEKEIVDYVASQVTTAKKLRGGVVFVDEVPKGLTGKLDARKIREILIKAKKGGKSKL
Hits are given with their value.

For CC(C)C/C(=N/O)c1c[nH]c2ccccc12 the results were STAT1 inh inactive, STAT3 inh inactive, STAT3 act 134.4 and HSP90 refold inh inactive.
`CN1C(=O)C(Cc2c[nH]c3ccccc23)C(=O)N(C)C1=O` gave STAT1 inh inactive, STAT3 inh inactive, STAT3 act 158.9 and HSP90 refold inh inactive.
`COc1ccc(CCNCc2ccccc2F)cc1` gave HSP90 refold inh inactive.
Screening CC1=NN(c2ccccc2)C(=O)C1/C=C1/C(=O)NC(=O)N(c2cccc(C)c2)C1=O (centres undefined) returned STAT1 inh inactive, STAT3 inh inactive, STAT3 act 150.5 and HSP90 refold inh inactive.
O=C(c1ccc(Cl)cc1)C1CCCN(Cc2cccc3cnccc23)C1 (centres undefined) was read as STAT1 inh inactive, STAT3 inh inactive, STAT3 act inactive and HSP90 refold inh inactive.
Screening O=C1Nc2ccccc2/C1=C/c1cnc[nH]1 returned STAT1 inh inactive, STAT3 inh 56.7, STAT3 act inactive and HSP90 refold inh inactive.
COCCNC(=O)c1c(N)n(Cc2ccco2)c2nc3ccccc3nc12 was read as STAT1 inh inactive, STAT3 inh inactive, STAT3 act inactive and HSP90 refold inh inactive.
CC1=NN(c2ccccc2)C(=O)C1/C=C1/C(=O)NC(=O)N(c2cc(C)cc(C)c2)C1=O (centres undefined) was read as STAT1 inh inactive, STAT3 inh inactive, STAT3 act 144.3 and HSP90 refold inh inactive.
For CCCCn1c(NS(=O)(=O)c2ccccc2)c(C(=O)OCC)c2nc3ccccc3nc21 the results were STAT1 inh inactive, STAT3 inh inactive, STAT3 act inactive, HSP90 refold inh 18.1, HSP90 confirm inactive and luciferase ctr inactive.
Cn1cccc1/C=C1/C(=O)NC(=O)N(Cc2ccccc2)C1=O was read as STAT1 inh inactive, STAT3 inh inactive, STAT3 act 135.4 and HSP90 refold inh inactive.
For CC(C)CCCn1c(O)c(/C=C2/C=CC=N2)c(=O)[nH]c1=O the results were STAT1 inh inactive, STAT3 inh inactive, STAT3 act inactive and HSP90 refold inh inactive.
COC(=O)C[C@]1(C(=O)OC)CN(C#N)N(c2ccc(Cl)cc2)C12c1ccccc1-c1ccccc12 was read as STAT1 inh inactive, STAT3 inh inactive, STAT3 act inactive, HSP90 refold inh 32.2, HSP90 confirm 58.7 and luciferase ctr inactive.
`CCCCn1c(NC(=O)c2ccc(Br)o2)c(C(=O)OCC)c2nc3ccccc3nc21` gave STAT1 inh inactive, STAT3 inh inactive, STAT3 act inactive and HSP90 refold inh inactive.
Cc1c(/C=C2/CC3C4CC=C5CC(O)CCC5(C)C4CCC3(C)C2=O)cnn1C (centres undefined) was read as STAT1 inh inactive, STAT3 inh inactive, STAT3 act inactive and HSP90 refold inh inactive.
For CCCCP(=O)(O)CCC(=O)O the results were STAT1 inh inactive, STAT3 inh inactive, STAT3 act inactive and HSP90 refold inh inactive.
For C[n+]1c(-c2ccccc2)c2cc(N)ccc2c2ccc(N)cc21 the results were HSP90 refold inh 38.9, HSP90 confirm inactive and luciferase ctr inactive.
CC(C)(C)OC(=O)c1c(N)n(Cc2ccco2)c2nc3ccccc3nc12 was read as STAT1 inh inactive, STAT3 inh inactive, STAT3 act inactive, HSP90 refold inh 28.6, HSP90 confirm inactive and luciferase ctr inactive.
COC(=O)[C@@H]1[C@@H](C(=O)OC)C2(c3ccccc3-c3ccccc32)N(c2ccc(Cl)cc2)N1C#N was read as STAT1 inh inactive, STAT3 inh inactive, STAT3 act inactive and HSP90 refold inh inactive.
Screening COc1cc(C)c(-c2nc(CN3C[C@@H]4C[C@@H](C3)c3cccc(=O)n3C4)c(C)o2)cc1C returned STAT1 inh inactive, STAT3 inh inactive, STAT3 act inactive and HSP90 refold inh inactive.
For CN(C)C(CNC(=O)Cc1c(Cl)cccc1Cl)c1ccccc1 (centres undefined) the results were STAT1 inh inactive, STAT3 inh inactive, STAT3 act inactive and HSP90 refold inh inactive.
For O=c1[nH]c(O)c(C=Nc2ccc(Cl)c(C(F)(F)F)c2)c(=O)[nH]1 the results were HSP90 refold inh inactive.
Screening COc1ccc(OCC(=O)N2CCN(Cc3c[nH]c4ccccc34)CC2)cc1 returned STAT1 inh inactive, STAT3 inh inactive, STAT3 act 135.1 and HSP90 refold inh inactive.
Screening CC(C)CC(NC(=O)CCCNC(=O)CCC(=O)OC1O[C@H]2OC3(C)CC[C@H]4[C@H](C)CCC(C1C)C24OO3)C(=O)O (some centres undefined) returned HSP90 refold inh inactive.
`CCC(=NCC1CCCO1)c1c(O)n(-c2ccc(Cl)cc2)c(=O)[nH]c1=O` (centres undefined) gave STAT1 inh inactive, STAT3 inh inactive, STAT3 act inactive and HSP90 refold inh inactive.
O=C(c1ccccc1F)c1cn(CC(=O)N2CCCC2)c2ccccc12 was read as STAT1 inh inactive, STAT3 inh inactive, STAT3 act inactive and HSP90 refold inh inactive.
COC(=O)C(=O)N1CC2(C)CNCC(C)(C1)C2=O was read as STAT1 inh inactive, STAT3 inh inactive, STAT3 act inactive and HSP90 refold inh inactive.
For CC1=NN(c2ccccc2)C(=O)/C1=C/c1c(O)[nH]c(=S)[nH]c1=O the results were STAT1 inh inactive, STAT3 inh inactive, STAT3 act 146.4 and HSP90 refold inh inactive.
O=c1c2ccccc2nc(/C=C/c2ccc(F)cc2)n1-c1ccccn1 was read as HSP90 refold inh 26.4, HSP90 confirm inactive and luciferase ctr inactive.
For COc1ccc2c(c1)/C(=C/c1cnc[nH]1)C(=O)N2 the results were HSP90 refold inh inactive.
For O=c1[nH]c(O)c(N=Nc2ccc3c(c2)OCCO3)c(=O)[nH]1 the results were STAT1 inh 41.0, STAT3 inh 78.6, STAT3 act inactive, HSP90 refold inh 73.0, HSP90 confirm 70.7 and luciferase ctr 70.3.
